Converted amounts (≈) assume the structure as drawn.
Experiments:
[1] = tested on: Plasma; test: Metabolic stability in human plasma assessed as compound remaining at 5 uM after 5 hrs; assay type: ADME, cell-free
Procedure, shortened: (§1)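 Compound incubated in human or mouse plasma; stability reported as percent remaining after 5 h.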

[2] = tested on: Plasma; test: Metabolic stability in mouse plasma assessed as compound remaining at 5 uM after 5 hrs; assay type: ADME, cell-free; procedure, shortened: as §1
[3] = target: T1, Proteinase-activated receptor 1 (Homo sapiens, UniProt P25116); test: Inhibition of SFLLRN-NH2-stimulated PAR1-mediated platelet activation in […] assessed as surface expression of P-selectin after 20 mins by flow cytometry; set-up: species or system Plasma
T1 sequence (P25116 whole entry): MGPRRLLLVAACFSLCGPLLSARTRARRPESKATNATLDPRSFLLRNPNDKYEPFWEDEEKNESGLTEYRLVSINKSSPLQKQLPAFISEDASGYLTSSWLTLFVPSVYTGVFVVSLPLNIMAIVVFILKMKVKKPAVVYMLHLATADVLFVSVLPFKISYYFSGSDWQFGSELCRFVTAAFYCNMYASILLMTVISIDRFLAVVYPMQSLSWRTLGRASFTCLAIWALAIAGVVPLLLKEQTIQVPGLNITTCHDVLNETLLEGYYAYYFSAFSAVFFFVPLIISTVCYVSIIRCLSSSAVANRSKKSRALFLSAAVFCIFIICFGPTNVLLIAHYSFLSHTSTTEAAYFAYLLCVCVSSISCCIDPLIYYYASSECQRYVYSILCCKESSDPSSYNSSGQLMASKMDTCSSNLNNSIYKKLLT

[4] = tested on: Plasma; test: Plasma protein binding in mouse; assay type: ADME, cell-free
[5] = target: T2, Proteinase-activated receptor 1 (Homo sapiens) (UniProt P25116); test: Inhibition of SFLLRN-NH2-stimulated PAR1-mediated platelet activation in […] assessed as surface expression of P-selectin at 10 uM after 20 mins by flow cytometry; assay type: cell-based
T2 sequence (whole entry): T1 sequence (P25116 whole entry)

[6] = tested on: Plasma; test: Plasma protein binding in human; assay type: ADME, cell-free
[7] = Solubility of the compound in phosphate buffered saline; assay type: physicochemical; details: buffer
[8] = target: T2, Proteinase-activated receptor 1 (Homo sapiens); test: Inhibition of SFLLRN-NH2-stimulated PAR1-mediated platelet activation in platelet-rich human plasma assessed as surface expression of P-selectin at 3 uM after 20 mins by flow cytometry; details: Platelets, in the assay text read “gel-filtered human platelets” for “platelet-rich human plasma”
Procedure, shortened: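 Gel-filtered human platelets (0.5–1 × 10⁸/mL) exposed to antagonist at 3 μM, then challenged with 5 μM SFLLRN for 10 min. Platelets stained with PE-conjugated AC1.2 anti-P-selectin antibody for 20 min at 37 °C, diluted in PBS and measured immediately by flow cytometry.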

| SMILES | IC50 [3] [nM] | inhibition [5] [%] | also measured |
| --- | --- | --- | --- |
| CCCCNc1cccc(NC(=O)c2ccccc2Br)c1 | 340 | > 99 | Stability [1]: 99%; Stability [2]: 97%; PPB [4]: 96%; PPB [6]: 97% |
| Cc1ccccc1C(=O)Nc1cccc(NC(=O)Cc2ccc(Cl)cc2)c1 | – | 40 | – |
| CCCC(=O)Nc1cccc(NC(=O)c2cccnc2)c1 | – | < 1 | – |
| CCCC(=O)N(C)c1cccc(NC(=O)c2ccccc2Br)c1 | – | 8 | Stability [1]: 90%; Stability [2]: 85%; PPB [4]: 85%; PPB [6]: 98% |
| CCCC(=O)Nc1cccc(NC(=O)c2ccc(Cl)cc2)c1 | – | 80 | – |
| CCCC(=O)Nc1cccc(NC(=O)c2ccccc2Cl)c1 | 1100 | > 99 | – |
| CCCCC(=O)Nc1cccc(NC(=O)c2ccccc2Br)c1 | – | < 1 | – |
| CCCC(=O)Nc1cccc(NC(=O)c2ccccc2C(=O)N(C)C)c1 | – | 48 | – |
| CCCC(=O)Nc1cccc(NC(=O)c2cc(Cl)ccc2Br)c1 | 380 | 68 | – |
| CCCC(=O)Nc1cccc(NC(=O)c2ccccc2OC)c1 | – | 50 | – |
| CCCC(=O)Nc1cccc(NC(=O)c2cccc(NC(C)=O)c2)c1 | – | 55 | – |
| CCCC(=O)Nc1cccc(NC(=O)c2ccc(C(F)(F)F)cc2)c1 | – | 30 | – |
| CCCC(=O)Nc1cccc(NC(=O)c2cccc(Cl)c2Cl)c1 | 3120 | 99 | – |
| Cc1ccccc1C(=O)Nc1cccc(NC(=O)CC(C)C)c1 | 1120 | > 99 | Stability [1]: > 99%; Stability [2]: 69%; PPB [4]: 83%; PPB [6]: 96% |
| CCCC(=O)Nc1cccc(NCc2ccccc2Br)c1 | – | 60 | Stability [1]: 73%; Stability [2]: 1% |
| CCC(=O)Nc1cccc(NC(=O)c2ccccc2C)c1C | – | 5 | – |
| CCCC(=O)Nc1cccc(NC(=O)c2ccc(F)cc2)c1 | – | 85 | – |
| CCCC(=O)Nc1cccc(NC(=O)c2ccco2)c1 | – | 30 | – |
| CC(=O)Nc1cccc(NC(=O)c2ccccc2Cl)c1 | – | 35 | – |
| CCCC(=O)Nc1cccc(NC(=O)c2ccccc2F)c1 | 970 | 99 | – |
| CCS(=O)(=O)N1CCCc2ccc(NC(=O)c3ccccc3Br)cc21 | – | 26 | Stability [1]: > 99%; Stability [2]: 97%; PPB [4]: 96%; PPB [6]: 98% |
| O=C(Nc1cccc(N2CCCCC2=O)c1)c1ccccc1Br | – | 9 | Stability [1]: 94%; Stability [2]: 82%; PPB [4]: 72%; PPB [6]: 82% |
| CC(C)C(=O)Nc1cccc(NC(=O)c2ccccc2Br)c1 | 1410 | 88 | Stability [2]: 83% |

| SMILES | IC50 [3] [nM] | inhibition [5] [%] | also measured |
| --- | --- | --- | --- |
| CCS(=O)(=O)Nc1cccc(NC(=O)c2ccccc2Br)c1 | – | 27 | Stability [1]: 99%; Stability [2]: > 99%; PPB [4]: 69%; PPB [6]: 93% |
| O=C(Nc1cccc(N2CCCS2(=O)=O)c1)c1ccccc1Br | – | 8 | Stability [1]: > 99%; Stability [2]: 98%; PPB [4]: 76% |
| CCCC(=O)Nc1cccc(NC(=O)c2c(C)cccc2C)c1 | 3000 | 98 | – |
| CCCNC(=O)c1coc(NC(=O)c2ccccc2Br)n1 | – | < 1 | – |
| CC(C)CC(=O)Nc1cccc(NC(=O)c2ccccc2Br)c1 | 290 | > 99 | solubility [7]: 20 µM (≈ 7.51 µg/mL); Stability [1]: 90%; Stability [2]: 65%; PPB [4]: 87%; PPB [6]: 93% |
| CCCC(=O)Nc1ccc(NC(=O)c2ccccc2Br)cc1 | – | 1 | – |
| CCCC(=O)Nc1cccc(NC(=O)c2cccc(C)c2)c1 | – | 88 | – |
| CC(=O)N1CCCc2ccc(NC(=O)c3ccccc3Br)cc21 | – | 10 | Stability [1]: 92%; Stability [2]: 71%; PPB [4]: 89% |
| CCCC(=O)Nc1cccc(NC(=O)c2cnc3ccccc3c2)c1 | – | 10 | – |
| O=C(Nc1ccnc(NC(=O)c2ccccc2Br)c1)c1ccccc1 | – | 11 | – |
| CCCC(=O)Nc1cccc(NC(=O)c2ccccc2)c1 | – | 64 | – |
| CCOC(=O)Nc1cccc(NC(=O)c2ccccc2Br)c1 | 2640 | 98 | Stability [1]: 85%; Stability [2]: 56%; PPB [4]: 87%; PPB [6]: 95% |
| CCCC(=O)Nc1cccc(N(C)C(=O)c2ccccc2Br)c1 | – | < 1 | Stability [1]: 19%; Stability [2]: < 1%; PPB [6]: 89% |
| CCCC(=O)Nc1cccc(C(=O)Nc2ccccc2Cl)c1 | – | 67 | – |
| CCCC(=O)Nc1cccc(NC(=O)c2ccccc2-c2ccccc2)c1 | – | < 1 | – |
| CCCC(=O)Nc1cccc(NC(=O)c2cccc([N+](=O)[O-])c2)c1 | – | 55 | – |
| CCCC(=O)Nc1cccc(NC(=O)c2cccc(-c3ccccc3)c2)c1 | 2200 | 98 | – |
| CCCC(=O)Nc1cccc(NC(=O)c2c(Cl)cccc2Br)c1 | 2280 | > 99 | – |
| CCCC(=O)Nc1cccc(NC(=O)c2cccc(C#N)c2)c1 | – | 70 | – |
| CCCCS(=O)(=O)Nc1cccc(NC(=O)c2ccccc2Br)c1 | – | 31 | Stability [1]: 97%; Stability [2]: > 99% |
| CCCC(=O)Nc1cccc(NC(=O)c2ccccc2S(C)(=O)=O)c1 | – | 21 | – |
| CCCC(=O)Nc1cccc(NC(=O)c2ccccc2CC)c1 | 520 | > 99 | – |
| CCCC(=O)Nc1cccc(NC(=O)c2ccccc2C(F)(F)F)c1 | 1290 | 99 | – |

| SMILES | IC50 [3] [nM] | inhibition [5] [%] | also measured |
| --- | --- | --- | --- |
| O=C(Nc1cc(NC(=O)C2CCCC2)ccn1)c1ccccc1Br | – | < 1 | – |
| O=C(Nc1cccc(NC(=O)C2CCCC2)c1)c1ccccc1Br | 520 | 91 | Stability [2]: 26% |
| CCCC(=O)Nc1cccc(NC(=O)c2ccccc2OC(F)(F)F)c1 | 710 | > 99 | – |
| CC(C)CNC(=O)c1coc(NC(=O)c2ccccc2Br)n1 | – | < 1 | – |
| CCCC(=O)Nc1cccc(NC(=O)c2ccc(OC)cc2)c1 | – | 15 | – |
| CCCC(=O)Nc1cccc(NC(=O)c2cccc(S(C)(=O)=O)c2)c1 | – | 25 | – |
| CCC(=O)Nc1cccc(NC(=O)c2ccccc2Br)c1 | 1680 | – | inhibition [8]: 95% |
| CCCC(=O)Nc1cccc(NC(=O)c2cc(F)ccc2Br)c1 | 600 | > 99 | – |
| CCCC(=O)Nc1cccc(NC(=O)c2ccc(F)cc2Br)c1 | 390 | > 99 | – |
| CCCC(=O)Nc1cccc(NC(=O)c2ccc(S(C)(=O)=O)cc2)c1 | – | 10 | – |
| CCC(C)(C)C(=O)Nc1cccc(NC(=O)c2ccccc2Br)c1 | – | 21 | Stability [1]: > 99%; Stability [2]: > 99%; PPB [6]: 95% |
| CCCC(=O)Nc1cccc(NC(=O)c2cccc(Oc3ccccc3)c2)c1 | – | – | inhibition [8]: 65% |
| CCCNC(=O)c1cccc(NC(=O)c2ccccc2Cl)c1 | 1800 | 99 | – |
| CCCC(=O)Nc1cccc(NC(=O)c2cc(C)ccc2Br)c1 | 480 | > 99 | – |
| CCCC(=O)Nc1ccc(Cl)c(NC(=O)c2ccccc2Br)c1 | – | 35 | – |
| CN(C(=O)c1ccccc1Br)c1cccc(NC(=O)C2CCCC2)c1 | – | < 1 | Stability [1]: 64%; Stability [2]: 40%; PPB [4]: 90%; PPB [6]: 95% |
| CCCC(=O)Nc1cccc(NC(=O)c2ccc(C)cc2)c1 | – | 25 | – |
| O=C(Nc1cccc(NC(=O)c2ccccc2Br)c1)c1ccccc1 | – | 67 | – |
| CCCC(=O)Nc1cccc(NC(=O)c2ccccc2C)c1 | 770 | 98 | – |
| CCCC(=O)Nc1cccc(NC(=O)c2cccc(Cl)c2)c1 | – | – | inhibition [8]: 80% |
| CCCC(=O)Nc1ccc2nc(-c3ccccc3Br)[nH]c2c1 | – | 39 | – |
| CCCC(=O)Nc1ccnc(NC(=O)c2ccccc2Br)c1 | – | < 1 | – |

Source: ChEMBL document CHEMBL2046322, “Discovery of 1,3-Diaminobenzenes as Selective Inhibitors of Platelet Activation at the PAR1 Receptor” (ACS Med Chem Lett, 2012)
